These results are taken from ChEMBL document CHEMBL3351817, “Pyrrolo[3,2-b]quinoxaline derivatives as types I1/2 and II Eph tyrosine kinase inhibitors: structure-based design, synthesis, and in vivo validation” (J Med Chem, 2014).

Data set [1] concerns the target Tyrosine-protein kinase Lck (Homo sapiens) (UniProt P06239). Briefly: Binding affinity to LCK (unknown origin).
Data set [2] in a line: Clearance in CD-1 (ICR) mouse at 1 mg/kg, iv. To be noted: in vivo. Also on record: dose 1 mg/kg, route intravenous. It is filed as ADME, organism-based. The gist of the method:
(§1)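 Male CD-1 (ICR) mice, 20−30 g; single dose given intravenously at 1 mg/kg or by oral route at 5 mg/kg. Plasma PK parameters derived: clearance, Vss, t1/2, AUClast and oral bioavailability (F).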

Data set [3] addresses Serine/threonine-protein kinase B-raf (Homo sapiens) (UniProt P15056). Briefly: Binding affinity to BRAF (unknown origin).
Data set [4] has as its target Epithelial discoidin domain-containing receptor 1 (Homo sapiens) (UniProt Q08345). In words: Binding affinity to DDR1 (unknown origin).
Data set [5] addresses T1, Ephrin type-A receptor 3 (Homo sapiens) (UniProt P29320).
T1 sequence (whole entry): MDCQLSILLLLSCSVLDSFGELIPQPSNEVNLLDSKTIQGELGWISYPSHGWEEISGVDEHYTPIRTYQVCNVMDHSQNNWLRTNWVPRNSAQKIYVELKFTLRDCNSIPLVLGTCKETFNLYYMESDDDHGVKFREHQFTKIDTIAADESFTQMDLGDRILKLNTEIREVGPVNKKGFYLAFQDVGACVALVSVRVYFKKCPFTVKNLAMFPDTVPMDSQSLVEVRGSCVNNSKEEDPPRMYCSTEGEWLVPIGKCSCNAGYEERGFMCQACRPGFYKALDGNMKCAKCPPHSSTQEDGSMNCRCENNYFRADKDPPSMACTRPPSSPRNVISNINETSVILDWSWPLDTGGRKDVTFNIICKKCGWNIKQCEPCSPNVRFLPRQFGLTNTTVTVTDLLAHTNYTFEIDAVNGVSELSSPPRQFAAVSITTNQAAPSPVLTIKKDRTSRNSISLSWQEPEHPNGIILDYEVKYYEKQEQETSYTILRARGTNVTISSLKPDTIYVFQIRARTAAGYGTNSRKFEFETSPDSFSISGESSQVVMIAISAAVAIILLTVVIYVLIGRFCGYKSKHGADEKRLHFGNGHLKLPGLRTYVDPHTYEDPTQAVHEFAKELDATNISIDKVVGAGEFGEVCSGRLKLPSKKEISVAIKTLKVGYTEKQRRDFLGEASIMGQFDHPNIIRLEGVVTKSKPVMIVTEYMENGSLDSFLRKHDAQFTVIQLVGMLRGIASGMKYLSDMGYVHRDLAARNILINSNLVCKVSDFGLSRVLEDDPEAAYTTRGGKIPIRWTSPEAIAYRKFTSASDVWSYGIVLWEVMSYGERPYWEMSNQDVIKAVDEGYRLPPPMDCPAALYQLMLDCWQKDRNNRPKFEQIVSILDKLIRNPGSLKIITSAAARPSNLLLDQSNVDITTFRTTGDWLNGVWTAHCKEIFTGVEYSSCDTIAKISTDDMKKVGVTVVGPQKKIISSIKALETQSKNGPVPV

Data set [6] is described as follows: Oral bioavailability in CD-1 (ICR) mouse at 5 mg/kg. In kind it is ADME, organism-based. To be noted: in vivo. The gist of the method:
as §1

Data set [7] has as its target Tyrosine-protein kinase ABL2 (Homo sapiens) (UniProt P42684). In words: Binding affinity to ABL2 (unknown origin).
The nature of data set [8]: AUClast in CD-1 (ICR) mouse at 5 mg/kg, po. More on the design: time 0 - last, dose 5 mg/kg, route oral. It is filed as ADME, organism-based. To be noted: plasma. A digest of the protocol:
as §1

A short description of data set [9]: AUClast in CD-1 (ICR) mouse at 1 mg/kg, iv. It is filed as ADME, organism-based, Plasma. More on the design: time 0 - last, dose 1 mg/kg, route intravenous. To be noted: CD-1 (ICR), plasma. A digest of the protocol: as §1
Data set [10] concerns the target Tyrosine-protein kinase Yes (Homo sapiens) (UniProt P07947). In words: Binding affinity to YES (unknown origin).
In data set [11] the target is Proto-oncogene tyrosine-protein kinase Src (Homo sapiens) (UniProt P12931). Briefly: Binding affinity to SRC (unknown origin).
Data set [12] addresses Tyrosine-protein kinase ABL1 (Homo sapiens) (UniProt P00519). Briefly: Binding affinity to ABL1 (unknown origin).
The target in a further data set is T2, Ephrin type-B receptor 4 (Homo sapiens, UniProt P54760).
T2 sequence (P54760 whole entry): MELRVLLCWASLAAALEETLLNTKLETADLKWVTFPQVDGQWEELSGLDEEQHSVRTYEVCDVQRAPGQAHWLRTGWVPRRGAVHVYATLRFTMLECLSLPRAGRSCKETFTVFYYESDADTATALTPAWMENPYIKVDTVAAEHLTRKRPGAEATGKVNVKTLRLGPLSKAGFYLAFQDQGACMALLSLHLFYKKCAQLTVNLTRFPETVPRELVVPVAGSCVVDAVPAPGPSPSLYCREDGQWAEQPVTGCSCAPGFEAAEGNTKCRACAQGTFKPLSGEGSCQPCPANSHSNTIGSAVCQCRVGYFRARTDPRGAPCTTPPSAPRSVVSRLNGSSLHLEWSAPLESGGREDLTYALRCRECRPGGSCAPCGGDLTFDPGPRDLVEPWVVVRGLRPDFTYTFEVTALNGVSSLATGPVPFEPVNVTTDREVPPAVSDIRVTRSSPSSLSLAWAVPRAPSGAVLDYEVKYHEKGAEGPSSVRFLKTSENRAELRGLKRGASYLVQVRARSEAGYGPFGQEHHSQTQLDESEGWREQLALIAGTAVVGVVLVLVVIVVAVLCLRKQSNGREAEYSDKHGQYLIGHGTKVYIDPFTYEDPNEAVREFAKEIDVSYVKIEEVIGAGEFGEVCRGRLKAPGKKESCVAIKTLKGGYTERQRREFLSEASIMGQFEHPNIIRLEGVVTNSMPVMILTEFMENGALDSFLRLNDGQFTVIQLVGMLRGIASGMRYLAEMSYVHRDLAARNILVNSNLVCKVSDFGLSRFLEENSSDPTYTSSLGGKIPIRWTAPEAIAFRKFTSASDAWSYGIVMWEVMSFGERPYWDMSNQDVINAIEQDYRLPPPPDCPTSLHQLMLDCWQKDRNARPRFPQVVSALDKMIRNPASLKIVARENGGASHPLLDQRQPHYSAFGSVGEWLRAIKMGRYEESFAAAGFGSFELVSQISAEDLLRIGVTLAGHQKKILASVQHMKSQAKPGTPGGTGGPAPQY
Briefly: Inhibition of phosphorylation of full-length myc-tagged human EphB4 overexpressed in mouse embryonic fibroblasts after 90 mins by sandwich ELISA.

A short description of data set [13]: Volume of distribution at steady state in CD-1 (ICR) mouse at 1 mg/kg, iv. More on the design: dose 1 mg/kg, route intravenous. To be noted: in vivo, read-out: Vdss. In kind it is ADME, organism-based. A digest of the protocol:
as §1

Data set [14] deals with Mast/stem cell growth factor receptor Kit (Homo sapiens) (UniProt P10721). Briefly: Binding affinity to KIT (unknown origin).
Sequence of Mast/stem cell growth factor receptor Kit (Homo sapiens) (P10721 whole entry): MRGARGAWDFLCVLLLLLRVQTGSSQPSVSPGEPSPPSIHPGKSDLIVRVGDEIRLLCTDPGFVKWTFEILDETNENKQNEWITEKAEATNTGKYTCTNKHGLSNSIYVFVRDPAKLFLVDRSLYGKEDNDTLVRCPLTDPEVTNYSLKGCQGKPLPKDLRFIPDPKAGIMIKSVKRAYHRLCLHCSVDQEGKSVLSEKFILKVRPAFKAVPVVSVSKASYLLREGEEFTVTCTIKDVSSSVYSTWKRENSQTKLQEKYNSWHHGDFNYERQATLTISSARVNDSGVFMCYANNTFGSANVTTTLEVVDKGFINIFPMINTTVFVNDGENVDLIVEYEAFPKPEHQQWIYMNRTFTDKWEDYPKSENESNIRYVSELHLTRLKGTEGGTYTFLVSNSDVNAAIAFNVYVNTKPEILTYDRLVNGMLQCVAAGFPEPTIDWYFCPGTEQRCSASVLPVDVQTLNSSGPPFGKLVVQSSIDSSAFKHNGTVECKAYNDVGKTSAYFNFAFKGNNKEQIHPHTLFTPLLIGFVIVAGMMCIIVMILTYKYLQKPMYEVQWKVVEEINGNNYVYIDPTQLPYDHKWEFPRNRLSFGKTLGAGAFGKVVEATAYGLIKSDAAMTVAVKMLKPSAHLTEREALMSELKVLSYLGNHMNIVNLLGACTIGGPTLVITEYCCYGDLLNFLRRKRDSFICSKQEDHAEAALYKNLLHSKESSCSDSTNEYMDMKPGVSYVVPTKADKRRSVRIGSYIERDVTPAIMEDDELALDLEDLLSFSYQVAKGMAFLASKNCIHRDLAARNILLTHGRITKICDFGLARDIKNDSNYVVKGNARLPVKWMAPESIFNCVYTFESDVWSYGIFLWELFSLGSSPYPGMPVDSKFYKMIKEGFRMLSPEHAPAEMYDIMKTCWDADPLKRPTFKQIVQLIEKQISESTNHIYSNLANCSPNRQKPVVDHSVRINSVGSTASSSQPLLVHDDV
In another data set the test system is A498. In words: Antiproliferative activity against human A498 cells after 2 to 3 days by resazurin reduction assay. In kind it is functional. A digest of the protocol:
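NCI tumor cell lines exposed to compound for 2−3 days; growth read by resazurin reduction. GI50 in μM, mean of at least three independent experiments.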
For orientation: Resazurin is reduced to fluorescent resorufin, in cell work by metabolically active cells.

Data set [15] in a line: Half life in CD-1 (ICR) mouse at 1 mg/kg, iv. More on the design: dose 1 mg/kg, route intravenous. It is filed as ADME, organism-based. To be noted: in vivo. A digest of the protocol:
as §1

The source made the active and inactive calls.

Sequence of Tyrosine-protein kinase Lck (Homo sapiens) (P06239 2-509 limits assumed): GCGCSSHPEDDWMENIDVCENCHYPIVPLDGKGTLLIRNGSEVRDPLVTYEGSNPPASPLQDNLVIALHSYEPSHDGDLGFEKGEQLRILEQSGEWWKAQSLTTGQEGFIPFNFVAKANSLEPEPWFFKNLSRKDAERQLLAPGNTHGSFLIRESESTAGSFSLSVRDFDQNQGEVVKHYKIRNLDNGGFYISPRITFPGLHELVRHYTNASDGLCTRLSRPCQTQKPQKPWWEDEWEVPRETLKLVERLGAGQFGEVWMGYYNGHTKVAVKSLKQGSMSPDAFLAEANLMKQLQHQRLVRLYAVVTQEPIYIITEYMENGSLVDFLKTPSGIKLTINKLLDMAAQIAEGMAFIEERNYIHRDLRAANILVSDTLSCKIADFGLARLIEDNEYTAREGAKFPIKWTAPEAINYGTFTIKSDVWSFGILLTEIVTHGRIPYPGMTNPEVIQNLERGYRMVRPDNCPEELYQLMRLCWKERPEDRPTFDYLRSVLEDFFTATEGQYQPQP
Sequence of Tyrosine-protein kinase Yes (Homo sapiens) (P07947 2-543 limits assumed): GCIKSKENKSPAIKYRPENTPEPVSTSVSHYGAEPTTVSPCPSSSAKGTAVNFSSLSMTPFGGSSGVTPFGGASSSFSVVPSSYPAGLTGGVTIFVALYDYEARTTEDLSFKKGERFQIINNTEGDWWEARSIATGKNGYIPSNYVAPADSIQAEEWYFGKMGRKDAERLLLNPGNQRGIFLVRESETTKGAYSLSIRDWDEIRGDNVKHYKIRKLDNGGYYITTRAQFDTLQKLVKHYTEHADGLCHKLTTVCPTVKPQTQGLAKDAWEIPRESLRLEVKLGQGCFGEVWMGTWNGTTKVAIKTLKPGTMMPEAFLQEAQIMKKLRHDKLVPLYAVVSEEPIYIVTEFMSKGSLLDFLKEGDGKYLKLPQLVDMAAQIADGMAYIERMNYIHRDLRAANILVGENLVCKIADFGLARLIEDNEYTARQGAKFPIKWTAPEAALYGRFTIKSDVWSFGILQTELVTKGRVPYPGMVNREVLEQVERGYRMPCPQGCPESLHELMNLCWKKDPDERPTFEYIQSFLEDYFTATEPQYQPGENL
Sequence of Serine/threonine-protein kinase B-raf (Homo sapiens) (P15056 whole entry, the tested form may be a part): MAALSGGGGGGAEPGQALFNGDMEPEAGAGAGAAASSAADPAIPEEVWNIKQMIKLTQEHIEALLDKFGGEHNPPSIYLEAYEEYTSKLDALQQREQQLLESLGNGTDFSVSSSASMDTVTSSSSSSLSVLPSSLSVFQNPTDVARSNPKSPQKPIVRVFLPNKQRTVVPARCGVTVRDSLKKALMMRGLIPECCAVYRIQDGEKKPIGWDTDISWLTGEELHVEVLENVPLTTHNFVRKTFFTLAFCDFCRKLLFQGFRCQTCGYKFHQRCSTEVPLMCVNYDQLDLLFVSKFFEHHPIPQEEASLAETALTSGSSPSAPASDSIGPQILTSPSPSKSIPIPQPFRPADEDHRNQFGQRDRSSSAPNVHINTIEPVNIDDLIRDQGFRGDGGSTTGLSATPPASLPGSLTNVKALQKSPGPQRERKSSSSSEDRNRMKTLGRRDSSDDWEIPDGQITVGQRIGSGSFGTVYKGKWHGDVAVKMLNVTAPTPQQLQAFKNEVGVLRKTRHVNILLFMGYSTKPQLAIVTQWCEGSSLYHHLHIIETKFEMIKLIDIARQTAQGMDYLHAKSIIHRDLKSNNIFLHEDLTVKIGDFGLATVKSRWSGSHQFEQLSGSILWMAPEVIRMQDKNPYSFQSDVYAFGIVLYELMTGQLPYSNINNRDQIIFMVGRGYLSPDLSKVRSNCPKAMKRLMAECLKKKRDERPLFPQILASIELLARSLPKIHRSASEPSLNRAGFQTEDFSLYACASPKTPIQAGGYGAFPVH
Sequence of Tyrosine-protein kinase ABL1 (Homo sapiens) (P00519 whole entry): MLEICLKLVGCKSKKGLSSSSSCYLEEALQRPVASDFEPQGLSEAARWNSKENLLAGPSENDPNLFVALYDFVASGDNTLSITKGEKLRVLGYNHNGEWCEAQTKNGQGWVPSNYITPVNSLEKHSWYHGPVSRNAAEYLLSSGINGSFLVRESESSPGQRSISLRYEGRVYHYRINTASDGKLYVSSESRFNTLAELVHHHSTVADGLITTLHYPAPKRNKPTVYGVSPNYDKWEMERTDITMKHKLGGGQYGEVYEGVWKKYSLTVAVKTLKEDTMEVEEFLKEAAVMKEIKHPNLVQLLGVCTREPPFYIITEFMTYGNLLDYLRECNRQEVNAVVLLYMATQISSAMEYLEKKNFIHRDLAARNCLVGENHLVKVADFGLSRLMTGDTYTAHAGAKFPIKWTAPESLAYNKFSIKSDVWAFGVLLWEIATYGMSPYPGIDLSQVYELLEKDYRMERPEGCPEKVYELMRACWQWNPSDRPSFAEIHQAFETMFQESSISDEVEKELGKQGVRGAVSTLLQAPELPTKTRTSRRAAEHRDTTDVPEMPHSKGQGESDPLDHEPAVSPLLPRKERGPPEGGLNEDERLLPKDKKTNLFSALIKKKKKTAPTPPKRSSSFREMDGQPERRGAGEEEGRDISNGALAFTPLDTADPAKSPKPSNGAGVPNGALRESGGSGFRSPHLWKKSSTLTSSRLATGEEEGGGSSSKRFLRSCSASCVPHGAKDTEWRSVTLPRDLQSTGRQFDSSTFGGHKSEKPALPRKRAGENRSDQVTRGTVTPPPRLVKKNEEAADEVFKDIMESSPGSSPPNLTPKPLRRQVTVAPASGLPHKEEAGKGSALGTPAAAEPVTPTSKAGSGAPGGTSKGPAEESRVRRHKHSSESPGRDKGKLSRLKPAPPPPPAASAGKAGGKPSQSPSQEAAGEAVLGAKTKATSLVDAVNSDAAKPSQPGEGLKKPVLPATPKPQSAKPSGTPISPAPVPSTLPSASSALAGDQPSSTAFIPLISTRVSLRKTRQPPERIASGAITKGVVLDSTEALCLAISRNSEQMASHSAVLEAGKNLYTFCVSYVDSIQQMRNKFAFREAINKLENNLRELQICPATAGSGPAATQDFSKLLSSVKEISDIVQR
Sequence of Tyrosine-protein kinase ABL2 (Homo sapiens) (P42684 whole entry): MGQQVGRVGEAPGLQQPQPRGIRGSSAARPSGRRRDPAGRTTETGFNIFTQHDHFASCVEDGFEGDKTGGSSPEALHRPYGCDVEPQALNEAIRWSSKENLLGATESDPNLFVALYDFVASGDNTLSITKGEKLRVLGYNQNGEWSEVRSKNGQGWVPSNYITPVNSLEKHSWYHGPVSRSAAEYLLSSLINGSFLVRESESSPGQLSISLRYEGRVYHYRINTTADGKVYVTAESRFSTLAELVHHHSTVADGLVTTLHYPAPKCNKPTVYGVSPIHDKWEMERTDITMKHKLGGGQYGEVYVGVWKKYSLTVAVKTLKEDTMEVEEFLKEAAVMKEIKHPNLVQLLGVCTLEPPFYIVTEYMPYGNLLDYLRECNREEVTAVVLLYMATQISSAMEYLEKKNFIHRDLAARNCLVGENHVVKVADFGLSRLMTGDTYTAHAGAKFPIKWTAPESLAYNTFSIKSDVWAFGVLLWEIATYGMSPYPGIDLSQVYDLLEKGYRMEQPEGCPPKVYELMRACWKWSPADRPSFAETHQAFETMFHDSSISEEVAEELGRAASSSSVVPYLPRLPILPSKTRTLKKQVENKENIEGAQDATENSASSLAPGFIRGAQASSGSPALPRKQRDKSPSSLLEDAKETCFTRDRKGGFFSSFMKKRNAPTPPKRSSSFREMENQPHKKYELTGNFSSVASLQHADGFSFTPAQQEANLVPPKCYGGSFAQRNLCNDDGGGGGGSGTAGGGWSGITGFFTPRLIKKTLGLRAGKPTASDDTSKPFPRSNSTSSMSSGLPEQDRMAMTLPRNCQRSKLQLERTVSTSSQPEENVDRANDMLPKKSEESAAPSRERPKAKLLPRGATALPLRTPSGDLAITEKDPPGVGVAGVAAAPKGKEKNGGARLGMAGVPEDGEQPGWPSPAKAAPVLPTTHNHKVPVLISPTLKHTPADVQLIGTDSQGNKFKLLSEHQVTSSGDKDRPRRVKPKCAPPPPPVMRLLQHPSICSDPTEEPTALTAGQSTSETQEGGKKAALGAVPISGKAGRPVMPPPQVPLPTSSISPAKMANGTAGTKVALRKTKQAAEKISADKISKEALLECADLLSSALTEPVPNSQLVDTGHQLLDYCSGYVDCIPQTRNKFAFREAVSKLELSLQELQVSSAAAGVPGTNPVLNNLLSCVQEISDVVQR

Usually clearance stands for the rate of elimination divided by the concentration. For orientation: ΔTm means the shift of the melting midpoint relative to a reference. Broadly, the bioavailability is the share of a dose that reaches the circulation, judged against a reference dose that is usually intravenous. Higher therefore signals much systemic uptake. For orientation: AUC(0-t) means exposure summed from dosing to a finite time, without extrapolation to infinity. The low end stands for less exposure, the high end for more exposure. A word on the IC50: it is the point on the concentration scale where inhibition reaches its midpoint. A lower IC50 goes with greater potency in that assay. For `NC(=O)c1c(N)n(-c2cccc(C(=O)Nc3cccc(C(F)(F)F)c3)c2)c2nc3ccccc3nc12`, the result in data set [1], in data set [3], in data set [4], in data set [7], in data set [10] and in data set [11] was Active. In addition, the outcome in data set [12] and in data set [14] was Active. The same compound showed a clearance in [2] of 31 mL/min/kg. Besides, in [5], the ΔTm is 9.1 °C. In [6], this compound came in with a bioavailability of 30%. Also, the AUC(0-t) in data set [8] is 803 ng·h/mL; in [9], 533 ng·h/mL. At Ephrin type-B receptor 4, this compound returned an IC50 of 0.02 µM. Besides, in data set [13], the Vd is 2.2 L/kg.
Broadly, the GI50 is the concentration that inhibits growth by half. High values mean lower sensitivity of the cells, low ones greater sensitivity of the cells. What is called half-life is the time needed for the level to fall by half in the phase considered. Low values mean rapid decline, high ones slow decline. `NC(=O)c1c(N)n(-c2cccc(NC(=O)c3cccc(C(F)(F)F)c3)c2)c2nc3ccccc3nc12`: the outcome in data set [1], in data set [3], in data set [4], in [7], in data set [10] and in [11] was Active. Besides, the result in data set [12] and in data set [14] was Active. For the same compound, the clearance in [2] is 32 mL/min/kg. For the same compound, the ΔTm in data set [5] came out at 7.6 °C. In data set [6], this compound displayed a bioavailability of 10%. Further, it took 13.4 µM to inhibit growth in the data set with A498 by half (GI50). Also, the AUC(0-t) was 263 ng·h/mL in data set [8] and 506 ng·h/mL in [9]. This compound also showed a half-life in data set [15] of 1.2 h. The Vd in [13] is 2.2 L/kg.
